Results as given in ChEMBL document CHEMBL4152364, “Structure-activity relationship of novel (benzoylaminophenoxy)phenol derivatives as anti-prostate cancer agents” (Bioorg Med Chem, 2018).
Activity calls are given as the source filed them. The rule behind the calls is not given here.

Tests used:
[1] = target: T1, Androgen receptor (Mus musculus) (UniProt P19091); assay: Agonist activity at AR in mouse SC3 cells assessed as effect on cell proliferation after 3 days by CCK8 assay; format: cell-based
T1 sequence (whole entry): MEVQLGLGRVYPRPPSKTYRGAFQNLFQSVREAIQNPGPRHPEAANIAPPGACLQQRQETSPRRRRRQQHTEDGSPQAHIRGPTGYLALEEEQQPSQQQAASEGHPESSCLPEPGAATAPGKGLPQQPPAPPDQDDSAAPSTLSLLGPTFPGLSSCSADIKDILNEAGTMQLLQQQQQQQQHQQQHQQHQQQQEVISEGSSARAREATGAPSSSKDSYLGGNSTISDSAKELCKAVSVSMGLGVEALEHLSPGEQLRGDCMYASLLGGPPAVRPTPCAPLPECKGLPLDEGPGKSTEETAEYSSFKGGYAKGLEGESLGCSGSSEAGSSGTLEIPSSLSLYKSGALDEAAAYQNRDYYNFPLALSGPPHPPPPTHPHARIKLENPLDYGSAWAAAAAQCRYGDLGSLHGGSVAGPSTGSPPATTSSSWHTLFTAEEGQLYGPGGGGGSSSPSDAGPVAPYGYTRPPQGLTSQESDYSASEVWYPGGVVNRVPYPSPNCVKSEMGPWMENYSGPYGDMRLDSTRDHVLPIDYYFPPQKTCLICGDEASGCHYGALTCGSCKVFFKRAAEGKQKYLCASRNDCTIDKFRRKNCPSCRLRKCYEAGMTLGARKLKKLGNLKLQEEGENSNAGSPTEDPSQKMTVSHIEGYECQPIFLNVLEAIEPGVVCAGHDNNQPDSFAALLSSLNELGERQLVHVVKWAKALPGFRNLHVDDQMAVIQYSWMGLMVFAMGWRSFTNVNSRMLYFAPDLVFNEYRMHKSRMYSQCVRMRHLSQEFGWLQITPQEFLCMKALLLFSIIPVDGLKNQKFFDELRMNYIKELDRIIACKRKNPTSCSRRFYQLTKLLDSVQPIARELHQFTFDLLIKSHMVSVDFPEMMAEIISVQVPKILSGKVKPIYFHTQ
Summary of the method: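 SC-3 cells diluted to 20,000 cells/mL in MEM α with 2% charcoal-stripped FBS, seeded and held 24 h, then given serial dilutions of compound alone (DMSO as dilution control). Incubated 3 days at 37°C, 5% CO2. WST-8 (Cell Counting Kit-8) added for 2 h, absorbance read at 450 nm.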

[2] = target: T1, Androgen receptor (Mus musculus); assay: Antagonist activity at AR in mouse SC3 cells assessed as inhibition of DHT-induced cell proliferation up to 10 uM after 3 days by CCK8 assay; format: cell-based
Summary of the method: (§1)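 SC-3 cells diluted to 20,000 cells/mL in MEM α with 2% charcoal-stripped FBS, seeded and held 24 h, then given compound or DMSO with 1 nM DHT for 3 days at 37°C, 5% CO2. Read-out: WST-8 (CCK-8) for 2 h, absorbance at 450 nm. Compounds screened first at 10 µM. IC50 measured over 0.01–10 µM when inhibition exceeded 50%, taken as the level halving DHT-induced growth versus control. Triplicate or more.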

[3] = target: T1, Androgen receptor (Mus musculus); assay: Antagonist activity at AR in mouse SC3 cells assessed as inhibition of DHT-induced cell proliferation at 10 uM after 3 days by CCK8 assay relative to control; format: cell-based; summary of the method: as §1
[4] = test system: PC-3; assay: Antiproliferative activity against human PC3 cells assessed as inhibition of cell proliferation after 3 days in presence of DHT by WST8 assay; format: functional, cell-based
Summary of the method: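 PC-3 cells kept in RPMI-1640 with 10% FBS, then diluted to 20,000 cells/mL in RPMI-1640 with 10% charcoal-stripped FBS. Seeded and held 24 h, then given serial dilutions of compound or DMSO with 1 nM DHT for 3 days. WST-8 added for 2 h, absorbance at 450 nm. Viability normalized to vehicle-treated cells as 1.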

[5] = Antagonist activity at AR in mouse SC3 cells assessed as inhibition of DHT-induced cell proliferation after 3 days by CCK8 assay

Row | SMILES | Activity [1] | inhibition [2] | inhibition [3] [%] | inhibition [4] | IC50 [5] [nM]
1 | COc1ccc(C(=O)Nc2cccc(Oc3ccc(O)cc3)c2C)cc1 | inactive | – | – | – | –
2 | COc1ccccc1C(=O)Nc1ccc(Oc2cccc(O)c2)cc1 | inactive | inactive | – | – | –
3 | COc1cccc(C(=O)N(C)c2ccc(Oc3ccc(O)cc3)c(C)c2)c1 | inactive | – | > 50 | – | –
4 | COc1cccc(C(=O)Nc2ccc(Oc3cccc(O)c3)cc2)c1 | inactive | – | – | – | –
5 | COc1cccc(C(=O)Nc2cc(Cl)c(Oc3ccc(O)cc3)c(Cl)c2)c1 | inactive | – | > 50 | Dose-dependent effect | –
6 | CN(C)c1cccc(C(=O)Nc2ccc(Oc3cccc(O)c3)cc2)c1 | inactive | inactive | – | – | –
7 | COc1cccc(C(=O)N(C)c2cccc(Oc3ccc(O)cc3)c2)c1 | inactive | inactive | – | – | –
8 | COc1ccccc1C(=O)Nc1cccc(Oc2ccc(O)cc2)c1 | inactive | – | – | – | –
9 | COc1cccc(C(=O)Nc2ccc(Oc3ccc(O)cc3)cc2O)c1 | inactive | inactive | – | – | –
10 | C[C@](O)(CS(=O)(=O)c1ccc(F)cc1)C(=O)Nc1ccc(C#N)c(C(F)(F)F)c1 | – | – | – | inactive | –
11 | COc1ccc(C(=O)Nc2cccc(Oc3ccc(O)cc3)c2)cc1 | inactive | – | – | – | –
12 | COc1ccccc1C(=O)Nc1cccc(Oc2cccc(O)c2)c1 | inactive | inactive | – | – | –
13 | COc1cccc(C(=O)Nc2ccc(Oc3ccc(O)cc3)c(Br)c2)c1 | inactive | – | > 50 | – | –
14 | COc1cccc(C(=O)Nc2ccc(Oc3ccc(O)cc3)c(F)c2F)c1 | inactive | – | > 50 | Dose-dependent effect | –
15 | COc1cccc(C(=O)Nc2cccc(Oc3ccc(O)cc3)c2)c1 | inactive | inactive | – | – | –
16 | CN(C)c1ccccc1C(=O)Nc1ccc(Oc2cccc(O)c2)cc1 | inactive | inactive | – | – | –
17 | CN(C)c1ccccc1C(=O)Nc1cccc(Oc2cccc(O)c2)c1 | inactive | inactive | – | – | –
18 | COc1ccc(C(=O)Nc2ccc(Oc3cccc(O)c3)cc2)cc1 | inactive | inactive | – | – | –
19 | COc1ccc(C(=O)Nc2ccc(C)c(Oc3ccc(O)cc3)c2)cc1 | inactive | – | – | – | –
20 | COc1cccc(C(=O)Nc2cccc(Oc3cccc(O)c3)c2)c1 | inactive | – | – | – | –

Row | SMILES | Activity [1] | inhibition [2] | inhibition [3] [%] | inhibition [4] | IC50 [5] [nM]
21 | CN(C)c1cccc(C(=O)Nc2cccc(Oc3ccc(O)cc3)c2)c1 | inactive | inactive | – | – | –
22 | COc1ccc(C(=O)Nc2cccc(Oc3cccc(O)c3)c2)cc1 | inactive | – | – | – | –
23 | CN(C)c1ccccc1C(=O)Nc1cccc(Oc2ccc(O)cc2)c1 | inactive | – | > 50 | – | –
24 | COc1cccc(C(=O)Nc2cc(F)c(Oc3ccc(O)cc3)c(F)c2)c1 | inactive | – | > 50 | Dose-dependent effect | –
25 | COc1cccc(C(=O)Nc2ccc(Oc3ccc(O)cc3)cc2Cl)c1 | inactive | – | > 50 | – | –
26 | COc1cccc(C(=O)Nc2ccc(Oc3ccc(O)cc3)c(C(F)(F)F)c2)c1 | inactive | – | > 50 | – | –
27 | COc1cccc(C(=O)Nc2ccc(Oc3ccc(O)cc3)c(C#N)c2)c1 | inactive | inactive | – | – | –
28 | COc1cccc(C(=O)Nc2ccc(Oc3ccc(O)cc3)cc2F)c1 | inactive | – | > 50 | Dose-dependent effect | –
29 | COc1ccc(C(=O)N(C)c2cccc(Oc3ccc(O)cc3)c2)cc1 | inactive | inactive | – | – | –
30 | COc1ccc(C(=O)Nc2cc(Oc3ccc(O)cc3)ccc2C)cc1 | inactive | – | – | – | –
31 | COc1cccc(C(=O)Nc2ccc(Oc3ccc(O)cc3)c(Cl)c2)c1 | inactive | – | > 50 | Dose-dependent effect | –
32 | CN(C)c1ccc(C(=O)Nc2cccc(Oc3ccc(O)cc3)c2)cc1 | inactive | – | > 50 | – | –
33 | CN(C)c1ccc(C(=O)Nc2ccc(Oc3cccc(O)c3)cc2)cc1 | inactive | – | > 50 | – | –
34 | COc1ccccc1C(=O)Nc1ccc(C)c(Oc2ccc(O)cc2)c1 | inactive | – | > 50 | – | –
35 | COc1cccc(C(=O)Nc2ccc(Oc3ccc(O)cc3)cc2OC)c1 | inactive | – | > 50 | – | –
36 | COc1cccc(C(=O)Nc2ccc(Oc3ccc(O)cc3)c(C)c2)c1 | – | – | > 50 | Dose-dependent effect | 750
37 | COc1cccc(C(=O)Nc2ccc(Oc3ccc(O)cc3)c(F)c2)c1 | inactive | – | > 50 | Dose-dependent effect | –
38 | CN(C)c1cccc(C(=O)Nc2cccc(Oc3cccc(O)c3)c2)c1 | inactive | – | – | – | –
39 | COc1cccc(C(=O)Nc2ccc(Oc3ccc(O)cc3)cc2C)c1 | inactive | – | > 50 | – | –
